Drawing on ChEMBL document CHEMBL1157645, “Synthesis of 2-(thienyl-2-yl or -3-yl)-4-furyl-6-aryl pyridine derivatives and evaluation of their topoisomerase I and II inhibitory activity, cytotoxicity, and structure-activity relationship” (Bioorg Med Chem, 2010), this text covers IC50 and inhibition for 20 molecules.

The subject of one test is HeLa. As to the kind of experiment: Cytotoxicity against human HeLa cells in presence of 10% fetal bovine serum. The format is functional, cell-based. The gist of the method: (§1)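 Cells cultured per supplier's instructions and seeded at 2–4 × 10⁴ cells per well. On day 2 the medium was replaced with medium containing graded compound concentrations. On day 4 cell counting kit-8 was added for a further 4 h, and absorbance was read at 450 nm. Values are 50% inhibitory concentrations, given as mean from three experiments run in triplicate.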

The test system of another test is K562. Put plainly: Cytotoxicity against human K562 cells in presence of 10% fetal bovine serum. The format is functional, cell-based. The gist of the method: as §1
For test [1], the target named is DNA topoisomerase 2-alpha (Homo sapiens) (UniProt P11388). Put plainly: Inhibition of human recombinant DNA topoisomerase 2 assessed as inhibition of relaxation of supercoiled pBR322 DNA at 20 uM by agarose gel electrophoresis. In short, it runs like this: (§2)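 pBR322 DNA was incubated with two units of human topo IIα, with or without compound (DMSO stocks at 20 mM), in 10 mM Tris–HCl pH 7.9 with 50 mM NaCl, 5 mM MgCl₂, 1 mM EDTA, 1 mM ATP and BSA, for 30 min at 30 °C. The reaction was stopped with EDTA and run on 1% agarose in TAE at 25 V for 4 h. Gels were stained with ethidium bromide, and supercoiled DNA was quantified under UV.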
Sequence of DNA topoisomerase 2-alpha (Homo sapiens) (P11388 whole entry): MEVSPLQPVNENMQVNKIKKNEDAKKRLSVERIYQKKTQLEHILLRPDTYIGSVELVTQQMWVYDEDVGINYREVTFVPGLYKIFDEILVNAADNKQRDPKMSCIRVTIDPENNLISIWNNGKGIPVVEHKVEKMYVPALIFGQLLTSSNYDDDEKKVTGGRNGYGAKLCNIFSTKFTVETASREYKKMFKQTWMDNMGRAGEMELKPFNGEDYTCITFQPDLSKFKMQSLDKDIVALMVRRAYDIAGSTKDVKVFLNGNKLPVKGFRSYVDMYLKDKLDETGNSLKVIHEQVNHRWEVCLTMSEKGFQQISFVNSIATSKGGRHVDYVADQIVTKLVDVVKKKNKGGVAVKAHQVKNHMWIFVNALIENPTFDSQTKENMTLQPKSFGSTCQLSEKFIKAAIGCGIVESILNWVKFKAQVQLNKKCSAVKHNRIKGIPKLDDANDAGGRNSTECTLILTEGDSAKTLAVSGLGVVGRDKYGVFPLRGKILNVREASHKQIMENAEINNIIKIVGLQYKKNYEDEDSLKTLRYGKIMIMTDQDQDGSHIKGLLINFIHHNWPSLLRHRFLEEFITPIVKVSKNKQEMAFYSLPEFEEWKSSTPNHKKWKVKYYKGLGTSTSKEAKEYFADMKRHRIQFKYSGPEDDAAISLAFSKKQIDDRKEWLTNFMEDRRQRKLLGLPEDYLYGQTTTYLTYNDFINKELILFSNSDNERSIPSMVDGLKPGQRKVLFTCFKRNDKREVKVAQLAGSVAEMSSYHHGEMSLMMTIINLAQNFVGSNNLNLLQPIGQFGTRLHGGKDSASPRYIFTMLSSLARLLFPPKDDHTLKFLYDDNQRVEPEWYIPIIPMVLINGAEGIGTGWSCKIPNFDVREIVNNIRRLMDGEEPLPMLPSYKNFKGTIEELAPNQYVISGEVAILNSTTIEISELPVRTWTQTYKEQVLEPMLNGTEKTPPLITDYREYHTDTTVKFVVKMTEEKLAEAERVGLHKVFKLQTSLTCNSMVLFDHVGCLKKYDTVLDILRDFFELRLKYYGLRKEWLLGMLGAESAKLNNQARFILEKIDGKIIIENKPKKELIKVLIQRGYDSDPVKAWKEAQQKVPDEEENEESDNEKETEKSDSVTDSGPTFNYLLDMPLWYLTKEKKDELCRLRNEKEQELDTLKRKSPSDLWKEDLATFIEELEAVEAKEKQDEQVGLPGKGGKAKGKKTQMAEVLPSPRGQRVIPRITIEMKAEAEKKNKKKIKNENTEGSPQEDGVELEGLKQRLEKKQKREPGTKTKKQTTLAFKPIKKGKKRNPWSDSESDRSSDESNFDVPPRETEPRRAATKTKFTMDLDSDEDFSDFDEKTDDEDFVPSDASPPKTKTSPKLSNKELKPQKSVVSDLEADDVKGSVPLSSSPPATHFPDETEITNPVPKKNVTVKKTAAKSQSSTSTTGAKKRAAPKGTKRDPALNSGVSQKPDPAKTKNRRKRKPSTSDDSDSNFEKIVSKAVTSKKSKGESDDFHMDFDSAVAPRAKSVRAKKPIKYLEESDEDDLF

The next test has as its system DU-145. Put plainly: Cytotoxicity against human DU145 cells in presence of 10% fetal bovine serum. The format is functional, cell-based. The gist of the method: as §1
Test [2] concerns the target T1, DNA topoisomerase 1 (Homo sapiens) (UniProt P11387).
T1 sequence (whole entry): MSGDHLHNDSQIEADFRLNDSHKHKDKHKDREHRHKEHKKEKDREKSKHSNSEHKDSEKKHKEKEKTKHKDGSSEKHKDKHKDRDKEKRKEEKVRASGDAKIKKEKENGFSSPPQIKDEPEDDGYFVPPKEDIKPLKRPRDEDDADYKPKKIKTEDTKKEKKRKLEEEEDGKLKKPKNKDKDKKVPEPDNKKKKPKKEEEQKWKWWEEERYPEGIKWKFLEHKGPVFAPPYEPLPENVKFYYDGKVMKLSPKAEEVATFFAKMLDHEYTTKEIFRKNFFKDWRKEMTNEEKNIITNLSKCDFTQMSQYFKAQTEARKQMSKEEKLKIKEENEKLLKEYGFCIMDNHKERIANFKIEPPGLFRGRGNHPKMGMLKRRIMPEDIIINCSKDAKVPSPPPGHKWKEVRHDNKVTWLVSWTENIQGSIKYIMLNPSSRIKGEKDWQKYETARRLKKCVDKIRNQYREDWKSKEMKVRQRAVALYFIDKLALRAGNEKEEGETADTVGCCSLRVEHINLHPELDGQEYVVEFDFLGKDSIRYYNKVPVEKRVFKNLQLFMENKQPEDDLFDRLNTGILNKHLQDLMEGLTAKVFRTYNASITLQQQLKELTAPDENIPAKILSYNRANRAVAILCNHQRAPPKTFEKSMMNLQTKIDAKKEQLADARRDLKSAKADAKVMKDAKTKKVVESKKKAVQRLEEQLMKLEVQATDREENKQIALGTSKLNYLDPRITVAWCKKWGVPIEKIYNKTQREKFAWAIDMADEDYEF
As to the kind of experiment: Inhibition of human recombinant topoisomerase 1 assessed as inhibition of relaxation of supercoiled pBR322 DNA at 100 uM by agarose gel electrophoresis. In short, it runs like this:
(§3)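 100 ng pBR322 DNA was incubated with 0.4 units of recombinant human topo I, with or without compound (DMSO stocks at 20 mM), for 30 min at 37 °C in 10 mM Tris–HCl pH 7.9, 150 mM NaCl, 0.1% BSA, 1 mM spermidine and 5% glycerol. The reaction was stopped with sarkosyl/bromophenol blue/glycerol and run on 1% agarose in TAE at 15 V for 7 h. Relaxation was read from ethidium bromide staining.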

Test [3] deals with DNA topoisomerase 2-alpha (Homo sapiens) (UniProt P11388). Put plainly: Inhibition of human recombinant DNA topoisomerase 2 assessed as inhibition of relaxation of supercoiled pBR322 DNA at 100 uM by agarose gel electrophoresis. The gist of the method:
as §2

The test system of another test is MCF7. As to the kind of experiment: Cytotoxicity against human MCF7 cells in presence of 10% fetal bovine serum. The format is functional. The gist of the method:
as §1

The subject of another test is HCT-15. Put plainly: Cytotoxicity against human HCT15 cells in presence of 10% fetal bovine serum. Format: functional, cell-based. The gist of the method:
as §1

Test [4] has as its target T1, DNA topoisomerase 1 (Homo sapiens). Put plainly: Inhibition of human recombinant topoisomerase 1 assessed as inhibition of relaxation of supercoiled pBR322 DNA at 20 uM by agarose gel electrophoresis. The gist of the method: as §3

For orientation: IC50 means the concentration needed to halve the response being measured. Usually inhibition stands for the drop in the measured response relative to a control, in per cent. On to `Cc1cccc(-c2cc(-c3ccc(Cl)o3)cc(-c3ccsc3)n2)c1`, for which the IC50 was 20.3 µM in the test on HeLa; 20.2 µM in the test on K562; 17.9 µM in the test with DU-145; 1.28 µM in the test on MCF7; 21.7 µM in the test on HCT-15. The inhibition in test [1] is 56.7%; in test [2], 7.5%; in test [3] it was 64.1%.

As for `CC[C@@]1(O)C(=O)OCc2c1cc1n(c2=O)Cc2cc3ccccc3nc2-1` [CAMPTOTHECIN], the IC50 was 0.63 µM with HeLa; 0.08 µM in the test with K562; 0.94 µM in the test with DU-145; 0.05 µM in the test on MCF7; 0.64 µM with HCT-15.

`Clc1ccc(-c2cc(-c3ccsc3)nc(-c3ccco3)c2)o1`: the IC50 in the test with HeLa was over 50 µM; in the test with K562 it was 22.4 µM; with DU-145 it was 18.9 µM; in the test on MCF7, 21.3 µM; in the test with HCT-15, over 50 µM. In addition, the inhibition in test [1] worked out at 63.8%; in test [2], 8.2%; in test [3] it was 78.6%.

`COc1cc([C@@H]2c3cc4c(cc3[C@@H](O[C@@H]3O[C@@H]5CO[C@@H](C)O[C@H]5[C@H](O)[C@H]3O)[C@H]3COC(=O)[C@H]23)OCO4)cc(OC)c1O` [ETOPOSIDE]: the IC50 is 1.57 µM in the test on HeLa; 2.84 µM in the test with K562; 2.45 µM with DU-145; 1.66 µM with MCF7; 1.29 µM in the test on HCT-15.

For the molecule `COc1cccc2c1C(=O)c1c(O)c3c(c(O)c1C2=O)C[C@@](O)(C(=O)CO)C[C@@H]3O[C@H]1C[C@H](N)[C@H](O)[C@H](C)O1.Cl` [DOXORUBICIN HYDROCHLORIDE], the IC50 was determined as 2.45 µM in the test with K562, 1.98 µM with DU-145, 1.25 µM in the test with MCF7 and 2.32 µM in the test on HCT-15.

In the case of `Clc1ccc(-c2cc(-c3ccsc3)nc(-c3ccccc3Cl)c2)o1`, the IC50 came to 8.07 µM in the test on HeLa; 17.2 µM in the test with K562; 19.3 µM in the test on DU-145; 1.71 µM in the test with MCF7; 4.57 µM with HCT-15. Besides, the inhibition in test [1] came out at 59.5%; in [2], 0%; in test [3], 64.1%.

For the molecule `Clc1ccc(-c2cc(-c3cccnc3)nc(-c3ccsc3)c2)o1`, the IC50 is over 50 µM in the test with HeLa; 21.7 µM with K562; 21.6 µM in the test on DU-145; over 50 µM with MCF7; over 50 µM in the test on HCT-15. In addition, the inhibition in [1] came out at 60.8%; in [2] it was 0%; in test [3] it was 86.5%.

As to `Clc1ccc(-c2cc(-c3cccs3)nc(-c3ccccc3Cl)c2)o1`, the IC50 was 18.5 µM with HeLa; 17.2 µM with K562; 16.8 µM in the test with DU-145; 1.93 µM with MCF7; 6.19 µM with HCT-15. In addition, the inhibition in [1] was found to be 15.4%; in [2], 41.3%; in test [3], 35%; in test [4], 8%.

As to `Cc1ccc(-c2cc(-c3ccc(Cl)o3)cc(-c3ccsc3)n2)cc1`, the IC50 with HeLa came to 16.2 µM; in the test with K562 it was 19.9 µM; in the test on DU-145 it was 21.2 µM; in the test on MCF7 it was 0.63 µM; in the test on HCT-15, 7.41 µM. Besides, the inhibition was found to be 70.2% in test [1], 2.6% in test [2] and 78.9% in [3].

On to `Cc1ccc(-c2cc(-c3ccc(Cl)o3)cc(-c3cccs3)n2)cc1`, for which the IC50 worked out at 16.3 µM with HeLa; 21.5 µM in the test with K562; 19.3 µM in the test with DU-145; 1.33 µM in the test on MCF7; 9.89 µM in the test on HCT-15. The inhibition in test [2] turned out to be 41.8%; in test [3], 21.8%; in [4], 9.3%.

With `Clc1ccc(-c2cc(-c3ccoc3)cc(-c3ccsc3)n2)cc1`, the IC50 in the test with HeLa was 4.14 µM; with K562, 0.73 µM; with DU-145 it was 37.6 µM; in the test with MCF7 it was 56.1 µM; with HCT-15, over 100 µM. Besides, the figures for the inhibition in test [2] and in test [3] were 0% and 20.5%, respectively.

For the molecule `Clc1cccc(-c2cc(-c3ccc(Cl)o3)cc(-c3ccsc3)n2)c1`, the IC50 was 8.71 µM with HeLa; 23 µM in the test with K562; 10.4 µM in the test with DU-145; 4.26 µM in the test on MCF7; 13.7 µM in the test on HCT-15. In addition, the inhibition in [1] stood at 75.4%; in [2], 0%; in test [3], 75.9%.

Regarding `Clc1ccc(-c2cc(-c3ccsc3)nc(-c3ccccn3)c2)o1`, the IC50 is 22.5 µM with HeLa; 21.9 µM in the test with K562; 10.9 µM in the test on DU-145; 21 µM in the test on MCF7; over 50 µM in the test on HCT-15. The inhibition was determined as 60.9% in test [1], 0% in [2] and 63.1% in test [3].

Take `Cc1ccc(-c2cc(-c3ccc(Cl)o3)cc(-c3ccsc3)n2)o1`: the IC50 in the test with HeLa was over 50 µM; in the test on K562, 23.3 µM; in the test on DU-145, 18.5 µM; with MCF7 it was 1.42 µM; in the test with HCT-15, over 50 µM. Further, the inhibition amounted to 34.7% in test [1], 9.1% in test [2] and 62.6% in test [3].

In the case of `Cc1ccccc1-c1cc(-c2ccc(Cl)o2)cc(-c2ccsc2)n1`, the half-maximal inhibitory concentration (IC50) in the test with HeLa came out at 9.77 µM; in the test with K562, 18.4 µM; in the test on DU-145, 24.8 µM; in the test on MCF7 it was 1.23 µM; in the test with HCT-15, 4.63 µM. The inhibition in test [1] was 46.3%; in test [2], 6.7%; in test [3] it was 59.6%.

As to `Clc1ccc(-c2cc(-c3ccco3)nc(-c3cccs3)c2)o1`, the IC50 was 18.8 µM in the test on HeLa; 16 µM in the test with K562; 21.8 µM in the test with DU-145; 5.27 µM in the test with MCF7; over 50 µM in the test with HCT-15. For the same molecule, the results for the inhibition in test [1], in test [2] and in [3] were 25.5%, 16% and 38.5%, respectively.

For `Clc1ccc(-c2cc(-c3ccco3)cc(-c3cccs3)n2)cc1`, the IC50 is 32.7 µM in the test on HeLa; over 100 µM with K562; over 100 µM with DU-145; 24.6 µM in the test on MCF7; over 100 µM in the test with HCT-15. For the same molecule, the inhibition in [2] came out at 2.7%; in test [3], 31.4%.

In the case of `Clc1ccc(-c2cc(-c3cccnc3)nc(-c3cccs3)c2)o1`, the IC50 with HeLa worked out at 14.6 µM; in the test with K562 it was 22.3 µM; with DU-145, 13 µM; in the test on MCF7, 2.87 µM; in the test on HCT-15 it was 1.24 µM. The inhibition amounted to 30.9% in test [1], 25.8% in [2] and 51.5% in test [3].

Consider `Cc1ccc(-c2cc(-c3ccoc3)cc(-c3ccsc3)n2)cc1`, for which the IC50 in the test on HeLa is 1.47 µM; with K562 it was 47.8 µM; in the test on DU-145, 13 µM; in the test on MCF7, 9.32 µM; with HCT-15 it was 44.8 µM. Further, the inhibition in test [2] is 13.2%; in [3] it was 14.2%.

For `Clc1ccc(-c2cc(-c3ccoc3)cc(-c3cccs3)n2)cc1`, the IC50 in the test on HeLa stood at 5.53 µM; in the test with K562, 21.1 µM; in the test with DU-145 it was 21.1 µM; with MCF7 it was 29.1 µM; in the test on HCT-15 it was 50 µM. In addition, the values for the inhibition in [2] and in [3] were 0% and 30.2%, respectively.
